# pIC50: −log10 of the molar value. “Also recorded” adds a separate entry of the source. Where two headings read alike, the source gives them in different places.
# Columns and labels:
# Plasma pharmacokinetics = type: in vivo, human
# Summary of the method: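 Capsules (100–600 mg bid) or tablets (400 mg bid) were given orally. In escalation, plasma was drawn pre-dose and at 0.5, 1, 2, 4, 6 and 8 h on cycle 1 days 1 and 15, plus pre-dose on C1D2, C1D16, C2D1 and C3D1. In expansion, non-NSCLC patients had the C1D15 profile plus pre-dose samples. Analysis was validated LC-MS/MS (LLOQ 1 ng/mL) with noncompartmental parameters.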
# MET [1] = settings: biochemical assays; cited from earlier work
# p‐MET = p‐MET immunohistochemistry in paired tumor biopsies; type: in vivo, human; settings: 450 mg bid capsule, cycle 1 day 15, one advanced CRC patient
# advanced solid tumors = settings: Japanese patients with advanced solid tumors; cited from earlier work
# MET [2] = settings: cellular assays; cited from earlier work
# [3] = End of treatment / discontinuation reasons; type: in vivo, human; settings: dose‐expansion part, six of 38 patients
# [4] = Dose-limiting toxicities, MTD and RP2D determination; type: in vivo, human
# other kinases = settings: large panels of biochemical and binding assays; cited from earlier work
# MET‐dependent tumors = settings: tolerable doses; animal models incl. NSCLC, HCC, GBM; cited from earlier work
# [5] = tested on: MET‐dysregulated advanced solid tumors; test: Best overall response according to investigator; type: in vivo, human
# Summary of the method: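 Patients with MET-dysregulated advanced solid tumours took oral twice-daily doses in 28-day cycles: 100–600 mg capsules or 400 mg tablets in escalation, and 600 mg capsules or 400 mg tablets in expansion. Tumours were assessed by CT, or by contrast MRI for GBM or when CT was contraindicated. Response was judged by the investigator per RECIST v1.0 (the ORR endpoint is defined per v1.1), or MacDonald criteria for GBM.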
# c‐MET phosphorylation = settings: read-out: EC90 (90% inhibition of c‐MET phosphorylation); total concentration; c‐MET‐dependent mouse tumor models; cited from earlier work
# [6] = dose‐expansion cohorts, N = 18 evaluable
# [7] = escalation 400 mg bid tablet n=5
# [8] = expansion RP2D gastric cancer n=9
# [9] = expansion RP2D other indications n=18
compound,measurement,setting,value
CNC(=O)c1ccc(-c2cnc3ncc(Cc4ccc5ncccc5c4)n3n2)cc1F [capmatinib],drug accumulation following multiple doses,Plasma pharmacokinetics; 400 mg bid tablets,Limited drug accumulation
same,"Racc (accumulation ratio), Mean (SD)","Plasma pharmacokinetics; Cycle 1 Day 15, 100 mg bid n=3",1.54 (0.786)
same,"Racc (accumulation ratio), Mean (SD)","Plasma pharmacokinetics; Cycle 1 Day 15, 200 mg bid n=5",1.36 (0.869)
same,"Racc (accumulation ratio), Mean (SD)","Plasma pharmacokinetics; Cycle 1 Day 15, 250 mg bid n=3",1.08 (0.443)
same,"Racc (accumulation ratio), Mean (SD)","Plasma pharmacokinetics; Cycle 1 Day 15, 350 mg bid n=3",1.38 (0.614)
same,"Racc (accumulation ratio), Mean (SD)","Plasma pharmacokinetics; Cycle 1 Day 15, 400 mg bid tablet n=5",1.09 (0.408)
same,"Racc (accumulation ratio), Mean (SD)","Plasma pharmacokinetics; Cycle 1 Day 15, 450 mg bid n=5",2.36 (1.75)
same,"Racc (accumulation ratio), Mean (SD)","Plasma pharmacokinetics; Cycle 1 Day 15, 600 mg bid n=15",2.07 (0.848)
same,drug accumulation ratio following multiple doses,Plasma pharmacokinetics; capsules,one‐ to twofold
same,drug accumulation following multiple doses,Plasma pharmacokinetics; capsules 450 and 600 mg bid,ca. twofold
same,dose proportionality of steady‐state AUCtau and Cmax,"Plasma pharmacokinetics; capsules, 100 to 600 mg bid",generally dose proportional
same,"mean exposure, tablet 400 mg bid versus capsules 600 mg bid",Plasma pharmacokinetics; steady state,comparable mean exposure
same,"Cmax, Mean (SD)","Plasma pharmacokinetics; steady state, Cycle 1 Day 15, 200 mg bid n=5",2500 (856) ng/mL
same,"Tmax, Median","Plasma pharmacokinetics; steady state, Cycle 1 Day 15, 250 mg bid n=3",1.00 h
same,"Tmax, Median","Plasma pharmacokinetics; steady state, Cycle 1 Day 15, 400 mg bid tablet n=8",2.02 h
same,pIC50,MET [1],9.89
same,p‐MET H‐score (IHC) on treatment,p‐MET,2
same,best overall response stable disease,advanced solid tumors,18.2%
same,pIC50,MET [2],~9.00
same,patients discontinued as a result of AE,[3],16%
same,posterior probability of excessive toxicity (BLRM),"[4]; 600 mg bid dose level, dose‐escalation phase",20.1%
same,MTD,[4]; up to 600 mg bid capsules,not reached
same,selectivity versus other kinases,other kinases,highly selective versus other kinases
same,effect on MET‐dependent tumors,MET‐dependent tumors,regression of MET‐dependent tumors
same,Best overall response: Complete response,[5]; all escalations N=38,0 n (%)
same,Best overall response: Partial response,[5]; all escalations N=38,0 n (%)
same,Best overall response: Progressive disease,[5]; all escalations N=38,25 (66) n (%)
same,Best overall response: Unknown,[5]; all escalations N=38,3 (5) n (%)
same,Best overall response: Complete response,[5]; all expansions RP2D N=38,0 n (%)
same,Best overall response: Partial response,[5]; all expansions RP2D N=38,0 n (%)
same,tumor shrinkage,"[5]; dose escalation, 450 mg bid capsule, colon cancer and HCC",tumor shrinkage was observed in two patients; also recorded: tumor shrinkage was observed for two patients
same,patients with best percentage change from baseline in sum of tumor diameters <0,[5]; [6],7 n
same,patients with best percentage change from baseline in sum of tumor diameters >0,[5]; [6],11 n
same,Best overall response: Complete response,[5]; escalation 100 mg bid n=4,0 n (%)
same,Best overall response: Partial response,[5]; escalation 100 mg bid n=4,0 n (%)
same,Best overall response: Progressive disease,[5]; escalation 100 mg bid n=4,2 (50) n (%)
same,Best overall response: Stable disease,[5]; escalation 100 mg bid n=4,2 (50) n (%)
same,Best overall response: Unknown,[5]; escalation 100 mg bid n=4,0 n (%)
same,Best overall response: Complete response,[5]; escalation 200 mg bid n=5,0 n (%)
same,Best overall response: Partial response,[5]; escalation 200 mg bid n=5,0 n (%)
same,Best overall response: Progressive disease,[5]; escalation 200 mg bid n=5,4 (80) n (%)
same,Best overall response: Stable disease,[5]; escalation 200 mg bid n=5,1 (20) n (%)
same,Best overall response: Unknown,[5]; escalation 200 mg bid n=5,0 n (%)
same,Best overall response: Complete response,[5]; escalation 250 mg bid n=4,0 n (%)
same,Best overall response: Partial response,[5]; escalation 250 mg bid n=4,0 n (%)
same,Best overall response: Stable disease,[5]; escalation 250 mg bid n=4,1 (25) n (%)
same,Best overall response: Unknown,[5]; escalation 250 mg bid n=4,1 (25) n (%)
same,Best overall response: Complete response,[5]; escalation 350 mg bid n=3,0 n (%)
same,Best overall response: Partial response,[5]; escalation 350 mg bid n=3,0 n (%)
same,Best overall response: Progressive disease,[5]; escalation 350 mg bid n=3,2 (67) n (%)
same,Best overall response: Stable disease,[5]; escalation 350 mg bid n=3,1 (33) n (%)
same,Best overall response: Unknown,[5]; escalation 350 mg bid n=3,0 n (%)
same,Best overall response: Complete response,[5]; [7],0 n (%)
same,Best overall response: Partial response,[5]; [7],0 n (%)
same,Best overall response: Progressive disease,[5]; [7],3 (60) n (%)
same,Best overall response: Stable disease,[5]; [7],2 (40) n (%)
same,Best overall response: Unknown,[5]; [7],0 n (%)
same,Best overall response: Complete response,[5]; escalation 450 mg bid n=9,0 n (%)
same,Best overall response: Partial response,[5]; escalation 450 mg bid n=9,0 n (%)
same,Best overall response: Progressive disease,[5]; escalation 450 mg bid n=9,6 (67) n (%)
same,Best overall response: Stable disease,[5]; escalation 450 mg bid n=9,2 (22) n (%)
same,Best overall response: Unknown,[5]; escalation 450 mg bid n=9,1 (11) n (%)
same,Best overall response: Complete response,[5]; escalation 600 mg bid n=8,0 n (%)
same,Best overall response: Partial response,[5]; escalation 600 mg bid n=8,0 n (%)
same,Best overall response: Progressive disease,[5]; escalation 600 mg bid n=8,6 (75) n (%)
same,Best overall response: Stable disease,[5]; escalation 600 mg bid n=8,1 (13) n (%)
same,Best overall response: Unknown,[5]; escalation 600 mg bid n=8,1 (13) n (%)
same,Best overall response: Complete response,[5]; expansion RP2D HCC n=11,0 n (%)
same,Best overall response: Partial response,[5]; expansion RP2D HCC n=11,0 n (%)
same,Best overall response: Progressive disease,[5]; expansion RP2D HCC n=11,1 (9.1) n (%)
same,Best overall response: Stable disease,[5]; expansion RP2D HCC n=11,5 (46) n (%)
same,Best overall response: Unknown,[5]; expansion RP2D HCC n=11,5 (46) n (%)
same,Best overall response: Complete response,[5]; [8],0 n (%)
same,Best overall response: Partial response,[5]; [8],0 n (%)
same,Best overall response: Progressive disease,[5]; [8],3 (33) n (%)
same,Best overall response: Stable disease,[5]; [8],2 (22) n (%)
same,Best overall response: Unknown,[5]; [8],4 (44) n (%)
same,Best overall response: Complete response,[5]; [9],0 n (%)
same,Best overall response: Partial response,[5]; [9],0 n (%)
same,Best overall response: Progressive disease,[5]; [9],9 (50) n (%)
same,Best overall response: Stable disease,[5]; [9],5 (28) n (%)
same,Best overall response: Unknown,[5]; [9],4 (22) n (%)
same,stable disease,"[5]; expansion, other advanced solid tumor types, five of 18 patients",28%
same,tumor reduction in patients with GCN ≥6,"[5]; expansion, two other solid tumor patients",substantial tumor reduction
same,EC90,c‐MET phosphorylation,~71 nM
